Blank lines part the entries; values can stand above or below the compound they belong to. Calls of active or inactive are those of the source. No cut-off for these calls is given here.
Columns and labels:
Phosphodiesterase 4 [1] = molecular target: T1, Phosphodiesterase 4 (Homo sapiens, UniProt P27815+Q08499+Q07343+Q08493); assay: Inhibition of PDE4 in human U937 cells assessed as accumulation of [3H]adenosine by scintillation counting; assay type: cell-based; settings: u-937
L929 = assay: Cytotoxicity against mouse L929 cells up to 100 uM; assay type: cell-based
PBMC [2] = assay: Antiinflammatory activity in human PBMC assessed as inhibition of IL4 release by FACS Array analysis; assay type: functional, cell-based
PBMC [3] = assay: Antiinflammatory activity in human PBMC assessed as inhibition of phytohemagglutininin-induced IL10 release after 48 hrs by FACS Array analysis; assay type: functional, cell-based
PBMC [4] = assay: Antiinflammatory activity in human PBMC assessed as inhibition of phytohemagglutininin-induced IL5 release after 48 hrs by FACS Array analysis; assay type: functional, cell-based
PBMC [5] = assay: Antiinflammatory activity in human PBMC assessed as inhibition of IL1-beta release by FACSArray analysis; assay type: functional, cell-based
PBMC [6] = assay: Antiinflammatory activity in human PBMC assessed as inhibition of phytohemagglutininin-induced IL2 release after 24 hrs by FACS Array analysis; assay type: functional, cell-based
PBMC [7] = assay: Antiinflammatory activity in human PBMC assessed as inhibition of phytohemagglutininin-induced IFN-gamma release after 24 hrs by FACSArray analysis; assay type: functional, cell-based
PBMC [8] = assay: Antiinflammatory activity in human PBMC assessed as inhibition of LPS-induced TNFalpha release in after 24 hrs by FACS Array analysis; assay type: functional, cell-based
[9] = molecular target: Dual specificity calcium/calmodulin-dependent 3',5'-cyclic nucleotide phosphodiesterase 1A (Homo sapiens, UniProt P54750); assay: Inhibition of human recombinant PDE1A3 expressed in baculovirus-infected insect Sf9 cells by modified two-step method
Outline: (§1)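 Human recombinant enzymes from a baculoviral expression system, tested in a modified two-step PDE assay as part of a PDE1–11 isozyme panel. IC50 values were calculated from the means of three experiments.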

[10] = molecular target: High affinity 3',5'-cyclic-AMP phosphodiesterase 7A (Homo sapiens, UniProt Q13946); assay: Inhibition of human recombinant PDE7A1 expressed in baculovirus-infected insect Sf9 cells by modified two-step method
Outline: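 PDE7A1 was a human recombinant enzyme from a baculoviral expression system, tested in a modified two-step assay. Its substrate concentration was reduced compared with the other panel isozymes. IC50 values were calculated from the means of three experiments.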

[11] = molecular target: cGMP-specific 3',5'-cyclic phosphodiesterase (Homo sapiens) (UniProt O76074); assay: Inhibition of human recombinant PDE5 expressed in baculovirus-infected insect Sf9 cells at 10 uM by modified two-step method
[12] = molecular target: cGMP-dependent 3',5'-cyclic phosphodiesterase (Homo sapiens) (UniProt O00408); assay: Inhibition of human recombinant PDE2 expressed in baculovirus-infected insect Sf9 cells at 10 uM by modified two-step method
Phosphodiesterase 3 = Phosphodiesterase 3 (Homo sapiens, UniProt Q14432+Q13370); assay: Inhibition of human recombinant PDE3 catalytic domain expressed in baculovirus-infected insect Sf9 cells by modified two-step method; outline: as §1
[13] = molecular target: Dual 3',5'-cyclic-AMP and -GMP phosphodiesterase 11A (Homo sapiens) (UniProt Q9HCR9); assay: Inhibition of human recombinant PDE11 expressed in baculovirus-infected insect Sf9 cells at 10 uM by modified two-step method
[14] = molecular target: Phosphodiesterase 6 (Homo sapiens) (UniProt Q13956+P18545+P35913+O43924+P16499+P51160); assay: Inhibition of human recombinant PDE6 expressed in baculovirus-infected insect Sf9 cells at 10 uM by modified two-step method
Mus musculus [15] = assay: Antiinflammatory activity in mouse ear edema model assessed as inhibition of PMA-induced ear edema at 1 mg/ear administered 2 times 30 mins before and 15 mins after PMA challenge measured after 6 hrs of PMA application relative to control; assay type: functional
Phosphodiesterase 4 [16] = molecular target: T1, Phosphodiesterase 4; assay: Inhibition of human recombinant PDE4 catalytic domain expressed in baculovirus-infected insect Sf9 cells by modified two-step method
[17] = molecular target: Phosphodiesterase 8 (Homo sapiens) (UniProt O95263+O60658); assay: Inhibition of human recombinant PDE8 expressed in baculovirus-infected insect Sf9 cells at 10 uM by modified two-step method
[18] = molecular target: High affinity cGMP-specific 3',5'-cyclic phosphodiesterase 9A (Homo sapiens) (UniProt O76083); assay: Inhibition of human recombinant PDE9 expressed in baculovirus-infected insect Sf9 cells at 10 uM by modified two-step method
[19] = molecular target: cAMP and cAMP-inhibited cGMP 3',5'-cyclic phosphodiesterase 10A (Homo sapiens) (UniProt Q9Y233); assay: Inhibition of human recombinant PDE10 expressed in baculovirus-infected insect Sf9 cells at 10 uM by modified two-step method
Mus musculus [20] = assay: Antiinflammatory activity in mouse ear edema model assessed as inhibition of PMA-induced ear edema at 3 mg/ear administered 2 times 30 mins before and 15 mins after PMA challenge measured after 6 hrs of PMA application relative to control; assay type: functional

Sequence of Dual specificity calcium/calmodulin-dependent 3',5'-cyclic nucleotide phosphodiesterase 1A (P54750 whole entry): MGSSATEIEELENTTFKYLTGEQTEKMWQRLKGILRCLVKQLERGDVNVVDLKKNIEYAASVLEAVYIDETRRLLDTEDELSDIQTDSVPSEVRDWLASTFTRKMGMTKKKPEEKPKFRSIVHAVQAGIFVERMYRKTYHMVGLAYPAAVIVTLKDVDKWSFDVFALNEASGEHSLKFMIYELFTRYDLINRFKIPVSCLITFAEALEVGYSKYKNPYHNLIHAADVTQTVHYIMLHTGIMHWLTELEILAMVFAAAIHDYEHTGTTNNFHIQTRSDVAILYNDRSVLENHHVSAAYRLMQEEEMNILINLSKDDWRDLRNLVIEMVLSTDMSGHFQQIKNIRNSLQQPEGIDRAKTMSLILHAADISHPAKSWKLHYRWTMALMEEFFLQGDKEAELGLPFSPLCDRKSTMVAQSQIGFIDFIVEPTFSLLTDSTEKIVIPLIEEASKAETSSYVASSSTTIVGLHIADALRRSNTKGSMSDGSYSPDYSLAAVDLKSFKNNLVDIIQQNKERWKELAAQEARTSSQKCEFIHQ
Sequence of High affinity 3',5'-cyclic-AMP phosphodiesterase 7A (Q13946 whole entry): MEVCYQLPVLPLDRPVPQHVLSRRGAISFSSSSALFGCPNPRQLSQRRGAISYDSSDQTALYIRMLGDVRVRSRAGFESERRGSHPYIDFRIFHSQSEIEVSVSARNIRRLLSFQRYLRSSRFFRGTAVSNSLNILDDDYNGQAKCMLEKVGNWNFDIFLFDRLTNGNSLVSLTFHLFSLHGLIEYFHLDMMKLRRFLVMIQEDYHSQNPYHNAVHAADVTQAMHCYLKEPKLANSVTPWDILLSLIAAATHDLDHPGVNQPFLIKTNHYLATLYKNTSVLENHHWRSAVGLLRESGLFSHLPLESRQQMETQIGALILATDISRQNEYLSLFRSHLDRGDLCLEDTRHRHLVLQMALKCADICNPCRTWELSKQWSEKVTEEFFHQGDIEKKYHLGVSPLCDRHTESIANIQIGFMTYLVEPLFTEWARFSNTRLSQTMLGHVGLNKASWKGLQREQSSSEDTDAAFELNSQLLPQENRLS
Sequence of cGMP-dependent 3',5'-cyclic phosphodiesterase (Homo sapiens) (O00408 whole entry, the tested form may be a part): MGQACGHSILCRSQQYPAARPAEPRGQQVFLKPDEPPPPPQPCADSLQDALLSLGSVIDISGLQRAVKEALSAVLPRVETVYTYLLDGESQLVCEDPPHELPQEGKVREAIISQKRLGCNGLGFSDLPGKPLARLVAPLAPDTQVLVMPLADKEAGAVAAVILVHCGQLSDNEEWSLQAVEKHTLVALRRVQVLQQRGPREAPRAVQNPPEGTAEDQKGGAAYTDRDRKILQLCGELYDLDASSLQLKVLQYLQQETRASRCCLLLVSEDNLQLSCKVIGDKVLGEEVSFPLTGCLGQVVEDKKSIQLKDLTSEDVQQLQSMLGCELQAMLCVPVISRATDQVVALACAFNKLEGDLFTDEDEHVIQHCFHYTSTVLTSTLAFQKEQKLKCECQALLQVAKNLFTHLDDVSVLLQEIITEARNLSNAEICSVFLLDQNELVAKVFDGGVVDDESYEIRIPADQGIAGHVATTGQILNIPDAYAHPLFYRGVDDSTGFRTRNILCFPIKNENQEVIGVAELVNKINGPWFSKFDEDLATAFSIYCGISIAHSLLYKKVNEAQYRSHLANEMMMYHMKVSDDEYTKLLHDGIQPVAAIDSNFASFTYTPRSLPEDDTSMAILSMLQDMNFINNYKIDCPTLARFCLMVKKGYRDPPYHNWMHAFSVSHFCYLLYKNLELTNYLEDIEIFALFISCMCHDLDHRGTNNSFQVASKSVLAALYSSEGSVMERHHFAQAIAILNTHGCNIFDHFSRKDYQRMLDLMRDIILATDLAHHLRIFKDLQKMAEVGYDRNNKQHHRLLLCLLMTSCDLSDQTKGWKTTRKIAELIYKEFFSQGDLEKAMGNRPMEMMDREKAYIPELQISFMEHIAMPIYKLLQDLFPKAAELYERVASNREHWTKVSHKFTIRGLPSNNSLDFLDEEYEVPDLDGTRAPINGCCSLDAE
Sequence of Dual 3',5'-cyclic-AMP and -GMP phosphodiesterase 11A (Homo sapiens) (Q9HCR9 whole entry, looked up): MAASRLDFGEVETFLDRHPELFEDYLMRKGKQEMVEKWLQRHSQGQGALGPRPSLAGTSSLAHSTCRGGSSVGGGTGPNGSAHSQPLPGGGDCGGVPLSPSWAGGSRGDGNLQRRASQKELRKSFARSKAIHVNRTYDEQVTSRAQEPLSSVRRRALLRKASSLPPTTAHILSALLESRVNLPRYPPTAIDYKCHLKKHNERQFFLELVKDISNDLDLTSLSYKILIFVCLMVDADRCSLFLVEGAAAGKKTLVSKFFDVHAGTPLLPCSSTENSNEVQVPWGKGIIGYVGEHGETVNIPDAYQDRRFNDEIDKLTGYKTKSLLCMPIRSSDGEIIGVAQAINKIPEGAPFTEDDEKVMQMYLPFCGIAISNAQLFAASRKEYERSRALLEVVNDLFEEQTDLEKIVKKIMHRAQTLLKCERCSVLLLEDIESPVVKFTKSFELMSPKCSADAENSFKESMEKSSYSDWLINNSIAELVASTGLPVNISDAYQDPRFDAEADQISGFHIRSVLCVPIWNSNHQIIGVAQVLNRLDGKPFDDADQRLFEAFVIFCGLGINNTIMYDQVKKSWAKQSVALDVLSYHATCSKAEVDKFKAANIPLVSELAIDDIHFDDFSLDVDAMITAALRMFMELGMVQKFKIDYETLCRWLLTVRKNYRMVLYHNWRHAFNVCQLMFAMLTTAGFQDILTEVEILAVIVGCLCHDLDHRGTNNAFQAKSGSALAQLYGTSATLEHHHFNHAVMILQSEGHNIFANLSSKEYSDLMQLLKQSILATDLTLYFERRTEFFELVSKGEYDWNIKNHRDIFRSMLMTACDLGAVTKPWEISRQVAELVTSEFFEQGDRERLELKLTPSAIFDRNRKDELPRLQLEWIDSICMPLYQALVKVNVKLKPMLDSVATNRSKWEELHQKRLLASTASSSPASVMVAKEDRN
Sequence of Phosphodiesterase 8 (Homo sapiens) (O60658 whole entry, looked up): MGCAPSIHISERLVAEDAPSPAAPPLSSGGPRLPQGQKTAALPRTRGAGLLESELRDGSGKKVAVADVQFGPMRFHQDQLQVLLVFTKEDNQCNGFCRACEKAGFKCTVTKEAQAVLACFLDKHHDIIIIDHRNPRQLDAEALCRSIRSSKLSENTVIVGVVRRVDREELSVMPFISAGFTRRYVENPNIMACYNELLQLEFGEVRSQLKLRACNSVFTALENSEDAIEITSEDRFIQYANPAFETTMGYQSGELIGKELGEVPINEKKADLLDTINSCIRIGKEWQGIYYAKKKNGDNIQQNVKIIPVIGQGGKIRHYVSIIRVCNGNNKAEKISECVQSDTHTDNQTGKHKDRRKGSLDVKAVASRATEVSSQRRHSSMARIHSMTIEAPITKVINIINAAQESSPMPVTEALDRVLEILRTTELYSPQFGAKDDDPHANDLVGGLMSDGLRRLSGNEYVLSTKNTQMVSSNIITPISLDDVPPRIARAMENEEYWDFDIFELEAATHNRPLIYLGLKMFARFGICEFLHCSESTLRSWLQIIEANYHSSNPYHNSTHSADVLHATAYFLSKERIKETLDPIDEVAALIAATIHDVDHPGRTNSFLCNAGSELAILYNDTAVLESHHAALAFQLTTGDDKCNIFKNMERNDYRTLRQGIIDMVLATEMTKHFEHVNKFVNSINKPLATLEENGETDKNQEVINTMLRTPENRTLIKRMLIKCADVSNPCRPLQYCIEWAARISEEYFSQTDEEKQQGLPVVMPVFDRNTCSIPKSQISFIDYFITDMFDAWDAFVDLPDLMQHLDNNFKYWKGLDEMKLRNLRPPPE
Sequence of Phosphodiesterase 8 (Homo sapiens) (O95263 whole entry, looked up): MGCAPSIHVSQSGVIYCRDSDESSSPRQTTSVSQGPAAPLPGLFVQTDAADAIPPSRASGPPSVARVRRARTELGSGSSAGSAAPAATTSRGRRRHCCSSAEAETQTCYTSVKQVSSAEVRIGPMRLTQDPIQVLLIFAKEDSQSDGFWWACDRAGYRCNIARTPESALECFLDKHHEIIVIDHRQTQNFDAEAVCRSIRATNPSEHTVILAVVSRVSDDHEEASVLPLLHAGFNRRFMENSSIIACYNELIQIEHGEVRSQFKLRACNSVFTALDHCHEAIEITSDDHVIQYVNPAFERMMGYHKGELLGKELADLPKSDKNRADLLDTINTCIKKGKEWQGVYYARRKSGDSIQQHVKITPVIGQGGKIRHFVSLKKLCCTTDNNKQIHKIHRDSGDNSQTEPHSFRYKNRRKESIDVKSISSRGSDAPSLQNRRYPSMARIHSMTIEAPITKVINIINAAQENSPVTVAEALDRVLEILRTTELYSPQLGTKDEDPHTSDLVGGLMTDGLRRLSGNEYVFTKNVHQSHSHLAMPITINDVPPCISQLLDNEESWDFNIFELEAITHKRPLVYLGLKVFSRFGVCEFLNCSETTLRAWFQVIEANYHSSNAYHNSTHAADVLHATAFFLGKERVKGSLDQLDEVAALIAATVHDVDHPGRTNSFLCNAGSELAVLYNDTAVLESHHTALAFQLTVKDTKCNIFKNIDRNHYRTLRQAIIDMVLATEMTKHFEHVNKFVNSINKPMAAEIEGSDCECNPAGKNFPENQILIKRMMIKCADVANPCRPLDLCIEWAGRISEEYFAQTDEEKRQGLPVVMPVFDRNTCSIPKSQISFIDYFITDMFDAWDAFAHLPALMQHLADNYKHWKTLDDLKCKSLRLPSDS

SMILES: COc1ccc(Oc2ccc3c(c2)COB3O)cc1
IC50 (Phosphodiesterase 4 [1]): 2700 nM

SMILES: COCc1nc2c([nH]1)c(=O)n(C)c(=O)n2CC(C)C
IC50 [9]: 10000 nM

SMILES: Cc1ccc([N+](=O)[O-])cc1S(=O)(=O)N(C)C
IC50 [10]: 2200 nM

SMILES: CN1CCN(S(=O)(=O)c2ccc(Oc3ccc4c(c3)COB4O)cc2)CC1
IC50 (Phosphodiesterase 4 [1]): > 30000 nM

SMILES: N#Cc1ccc(Oc2ccc3c(c2)COB3O)cc1 [CRISABOROLE]
inhibition [11]: inactive
inhibition [12]: inactive
Activity (L929): Non-toxic
IC50 (Phosphodiesterase 3): 6400 nM
inhibition (PBMC [2]): inactive
inhibition [13]: inactive
inhibition [14]: inactive
IC50 (PBMC [3]): 5300 nM
IC50 (Phosphodiesterase 4 [1]): 490 nM
IC50 (PBMC [4]): 2400 nM
inhibition (PBMC [5]): inactive
inhibition (INH) (Mus musculus [15]): 78%
IC50 (Phosphodiesterase 4 [16]): 110 nM
inhibition [17]: inactive
inhibition [18]: inactive
IC50 (PBMC [6]): 610 nM
inhibition [19]: inactive
IC50 [9]: 6100 nM
IC50 (PBMC [7]): 830 nM
IC50 (PBMC [8]): 540 nM

SMILES: C[C@@H]1C[C@H]2[C@@H]3CCC4=CC(=O)C=C[C@]4(C)[C@@]3(F)[C@@H](O)C[C@]2(C)[C@@]1(O)C(=O)CO [DEXAMETHASONE]
inhibition (INH) (Mus musculus [15]): 72%

SMILES: COc1ccc(C2CNC(=O)C2)cc1OC1CCCC1 (stereo not drawn) [ROLIPRAM]
IC50 (PBMC [3]): 880 nM
IC50 (PBMC [4]): 500 nM
inhibition (INH) (Mus musculus [15]): 6%
IC50 (PBMC [6]): 230 nM
inhibition (INH) (Mus musculus [20]): 53%
IC50 (PBMC [7]): 230 nM
IC50 (PBMC [8]): 160 nM

SMILES: Cc1ccc(Oc2ccc3c(c2)COB3O)cc1
IC50 (Phosphodiesterase 4 [1]): 2000 nM

SMILES: O=C1CCc2cc(OCCCCc3nnnn3C3CCCCC3)ccc2N1 [CILOSTAZOL]
IC50 (Phosphodiesterase 3): 840 nM

SMILES: CCN(CC)C(=O)c1ccc(Oc2ccc3c(c2)COB3O)cc1
IC50 (Phosphodiesterase 4 [1]): 1500 nM

SMILES: N#Cc1ccc(Oc2cccc3c2B(O)OC3)cc1
IC50 (Phosphodiesterase 4 [1]): > 30000 nM

Second part, led by results:

IC50 (Phosphodiesterase 4 [1]): 570 nM
SMILES: O=C(c1ccc(Oc2ccc3c(c2)COB3O)cc1)N1CCOCC1

IC50 (Phosphodiesterase 4 [1]): 3700 nM
SMILES: N#Cc1ccccc1Oc1ccc2c(c1)COB2O

IC50 (Phosphodiesterase 4 [1]): > 30000 nM
SMILES: N#Cc1ccc(Oc2ccc3c(c2)B(O)OC3)cc1
Activity (L929): Non-toxic
inhibition (PBMC [2]): inactive
IC50 (PBMC [3]): > 10000 nM
IC50 (PBMC [4]): > 10000 nM
inhibition (PBMC [5]): inactive
IC50 (PBMC [6]): > 10000 nM
IC50 (PBMC [7]): > 10000 nM
IC50 (PBMC [8]): > 10000 nM

IC50 (Phosphodiesterase 4 [1]): 6800 nM
SMILES: OB1OCc2cc(Oc3ccccc3)ccc21

IC50 (Phosphodiesterase 4 [1]): 4400 nM
SMILES: N#Cc1cccc(Oc2ccc3c(c2)COB3O)c1

IC50 (Phosphodiesterase 4 [1]): 3400 nM
SMILES: CCN(CC)S(=O)(=O)c1ccc(Oc2ccc3c(c2)COB3O)cc1

IC50 (Phosphodiesterase 4 [1]): 6400 nM
SMILES: O=C(O)c1ccc(Oc2ccc3c(c2)COB3O)cc1
Activity (L929): Non-toxic
inhibition (PBMC [2]): inactive
IC50 (PBMC [3]): > 10000 nM
IC50 (PBMC [4]): > 10000 nM
inhibition (PBMC [5]): inactive
IC50 (PBMC [6]): > 10000 nM
IC50 (PBMC [7]): > 10000 nM
IC50 (PBMC [8]): > 10000 nM

IC50 (Phosphodiesterase 4 [1]): 450 nM
SMILES: OB1OCc2cc(Oc3ccc(C(F)(F)F)cc3)ccc21

IC50 (Phosphodiesterase 4 [1]): 6000 nM
SMILES: N#Cc1ccc(Oc2cccc3c2COB3O)cc1

IC50 (Phosphodiesterase 4 [1]): 7700 nM
SMILES: OB1OCc2cc(Oc3ccc(F)cc3)ccc21

IC50 (Phosphodiesterase 4 [1]): 1300 nM
SMILES: OB1OCc2cc(Oc3ccc(Cl)cc3)ccc21

— ChEMBL document CHEMBL1153998, “Discovery and structure-activity study of a novel benzoxaborole anti-inflammatory agent (AN2728) for the potential topical treatment of psoriasis and atopic dermatitis” (Bioorg Med Chem Lett, 2009)
